Assay results gathered from unrelated publications.
Target: Serine/threonine-protein kinase D2 (PRKD2, Homo sapiens, UniProt Q9BZL6)
Residues used in one study (Q9BZL6 1-878): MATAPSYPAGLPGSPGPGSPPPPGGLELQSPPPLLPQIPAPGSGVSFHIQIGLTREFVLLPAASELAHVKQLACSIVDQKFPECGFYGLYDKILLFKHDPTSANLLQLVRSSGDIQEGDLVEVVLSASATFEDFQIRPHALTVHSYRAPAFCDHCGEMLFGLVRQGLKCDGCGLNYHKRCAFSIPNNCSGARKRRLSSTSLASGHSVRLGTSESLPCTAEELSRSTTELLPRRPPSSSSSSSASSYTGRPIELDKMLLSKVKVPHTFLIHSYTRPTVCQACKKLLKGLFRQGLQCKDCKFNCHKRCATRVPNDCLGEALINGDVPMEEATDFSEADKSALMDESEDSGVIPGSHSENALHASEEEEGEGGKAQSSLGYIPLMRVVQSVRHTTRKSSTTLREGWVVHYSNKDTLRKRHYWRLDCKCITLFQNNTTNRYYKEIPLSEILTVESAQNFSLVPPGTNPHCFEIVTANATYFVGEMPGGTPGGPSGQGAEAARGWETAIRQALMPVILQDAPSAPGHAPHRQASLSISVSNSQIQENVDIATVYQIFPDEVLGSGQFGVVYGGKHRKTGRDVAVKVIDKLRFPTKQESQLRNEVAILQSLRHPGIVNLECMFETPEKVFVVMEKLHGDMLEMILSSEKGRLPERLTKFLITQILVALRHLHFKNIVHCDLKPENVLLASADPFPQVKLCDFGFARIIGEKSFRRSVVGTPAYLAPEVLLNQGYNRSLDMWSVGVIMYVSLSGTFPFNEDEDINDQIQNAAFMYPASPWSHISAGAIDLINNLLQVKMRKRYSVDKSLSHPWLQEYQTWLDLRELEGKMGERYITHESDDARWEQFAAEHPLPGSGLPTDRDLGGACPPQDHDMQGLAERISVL

| SMILES | read-out | mode | technique | concentration | quantity | value |
| --- | --- | --- | --- | --- | --- | --- |
| CN1CC(Oc2cnc(C#N)cc2-c2ccn3nc(NC(=O)C4CC4)cc3c2)C1 | enzyme activity | inhibitor |  | 1 µM | inhibition | -22% |
| CC(C)CC(=O)N1CCc2nc(-c3ccc(Br)cc3)nc(N(C)Cc3ccccc3)c2C1 | cell-free assay |  | competition with immobilised ligand | 0.1 µM | remaining binding | 100% |
| Cn1cncc1C1=CN(c2ncnc3[nH]cnc23)CCS1 | enzyme activity | inhibitor | radiometric | 50 nM | inhibition | 38.2% |
| CNc1cccc2cc(C(=O)Nc3ccc(C(=O)O)cc3)c(=O)[nH]c12 | enzyme activity | inhibitor |  | 10 µM | inhibition | 2.5% |
| O=C(Nc1cnn(-c2csc(C(=O)NC3COC3)c2)c1)Nc1ccccc1Cl | enzyme activity | inhibitor |  | 5 µM | remaining activity | 92.8% |
| Cn1nc(C(=O)NCc2ccc(C(=O)O)cc2)cc1-c1ccc2[nH]ccc2c1 | cell-free assay |  | competition with immobilised ligand | 0.1 µM | remaining binding | 100% |
| CC(C)(O)[C@H]1CC[C@H](Nc2ccc3ncc(-c4cccc(C(F)(F)F)c4)n3n2)CC1 | enzyme activity | inhibitor |  | 1 µM | remaining activity | 92% |
| N#CCCc1ccc2c(c1)-c1[nH]c3ccc([N+](=O)[O-])cc3c1CC(=O)N2 | cell-free assay |  |  | 0.5 µM | remaining signal | 94.2% |
| CN([C@@H]1CCc2c(CC(=O)O)c3ccccc3n2C1)S(=O)(=O)c1ccc(F)cc1 | cell-free assay |  | competition with immobilised ligand | 1 µM | remaining binding | 100% |
| O=S1(=O)N=C(NCc2ccc(OC(F)(F)F)cc2)Nc2cc(Cl)ccc21 | binding |  | competition with immobilised ligand | 10 µM | inhibition | > 90% |
| CO[C@H]1CC[C@H](CNc2ccc(S(=O)(=O)NC(=O)c3ccc(N4CCN(CC5=C(c6ccc(Cl)cc6)CC(C)(C)CC5)CC4)cc3Oc3cnc4[nH]ccc4c3)cc2[N+](=O)[O-])CC1 | cell-free assay |  | competition with immobilised ligand | 1 µM | remaining binding | 100% |
| CCN(CC)CCNC(=O)c1c(C)[nH]c(/C=C2\C(=O)Nc3ccc(F)cc32)c1C | enzyme activity | inhibitor |  | 0.3 µM | inhibition | 30% |
| CCCCN(CCCC)C(=O)CN1C[C@H](c2cc(OC)c3c(c2)OCO3)[C@@H](C(=O)O)[C@@H]1CC(C)(C)CCC | cell-free assay |  | competition with immobilised ligand | 1 µM | remaining binding | 100% |
| CCCS(=O)(=O)Nc1ccc(F)c(C(=O)c2c[nH]c3ncc(-c4ccc(Cl)cc4)cc23)c1F | enzyme activity | inhibitor |  | 1 µM | inhibition | < 10% |
| Cc1c(NC(=O)c2cc(C(N)=O)nc3cc(F)ccc23)c(C(F)(F)F)nn1Cc1ccc(C(C)(C)C)cc1 | cell-free assay |  | competition with immobilised ligand | 1 µM | remaining binding | 100% |
| Cc1ccc(C(=O)Nc2ccc(CN3CCN(C)CC3)c(C(F)(F)F)c2)cc1C#Cc1cnc2cccnn12 | enzyme activity | inhibitor |  | 23.5 nM | remaining activity | 95% |
| CC(C)(C)c1nc2c(s1)c1nc(N)ncc1c1ccc(NS(=O)(=O)c3c(F)cccc3F)c(F)c12 | enzyme activity | inhibitor | radiometric | 1 µM | remaining activity | 79% |

| SMILES | read-out | mode | technique | concentration | quantity | value |
| --- | --- | --- | --- | --- | --- | --- |
| Cn1c2c(c3ccc(Cl)c(Cl)c31)C(C#N)C1(CCN(C(=O)OC(C)(C)C)CC1)NC2=O (racemic) | thermal stability |  | DSF | 10 µM | ΔTm | 0 °C |
| Cc1ccc(NC(=O)c2ccc(C)c(C(F)(F)F)c2)cc1C#Cc1nn(C2CCC(O)CC2)c2ncnc(N)c12 (stereo not shown) | cell-free assay |  |  | 10 µM | remaining signal | 108% |
| COc1cc(Cl)c(C(=O)N[C@@H](CN[C@H]2CC[C@@H](N)CC2)Cc2ccc(C#N)cc2)cc1-c1ccc(CN[C@H](C)c2ccc(C)cc2)o1 | enzyme activity | inhibitor |  | 1 µM | remaining activity | 109% |
| CC(=O)Nc1c(C(C)=O)c(=O)n(C)c2nc(-c3ccc(Cl)cc3Cl)c(-c3ccc(Cl)cc3)cc12 | cell-free assay |  | competition with immobilised ligand | 1 µM | remaining binding | 100% |
| CNC(=O)c1cc(Oc2ccc(NC(=O)Nc3ccc(Cl)c(C(F)(F)F)c3)cc2)ccn1 | enzyme activity | inhibitor |  | 0.3 µM | inhibition | 5% |
| CSc1cccnc1N1CCN(Cc2nc3ccccc3[nH]2)CC1 | cell-free assay |  | competition with immobilised ligand | 1 µM | remaining binding | 100% |
| Cn1cnc(Br)c1C1=CN(c2ncnc3[nH]cnc23)CCS1 | enzyme activity | inhibitor | radiometric | 2 µM | inhibition | 95.6% |
| CC1(C)NC(=O)c2[nH]c3c(Cl)c(Cl)ccc3c2C1C#N (stereo not shown) | thermal stability |  | DSF | 10 µM | ΔTm | -0.1 °C |
| Cc1ccc(Nc2nccc(N(C)c3ccc4c(C)n(C)nc4c3)n2)cc1S(N)(=O)=O | enzyme activity | inhibitor |  | 0.3 µM | inhibition | 9% |
| Cn1c2c(Cl)c(Cl)ccc2c2cn[nH]c(=O)c21 | thermal stability |  | DSF | 10 µM | ΔTm | 0.1 °C |
| CCCCNc1ncc2c(-c3ccc(F)cc3)nn(C[C@H]3CC[C@H](N)CC3)c2n1 | target engagement in cells | inhibitor | chemoproteomics | 20 mM | inhibition | 28.3% |
| N#CC1c2c([nH]c3c(Cl)c(Cl)ccc23)C(=O)NC12CCCCC2 (racemic) | thermal stability |  | DSF | 10 µM | ΔTm | 0.1 °C |
| O=C1Nc2ccc(Cl)cc2C1=Cc1cc(Cl)c(O)c(Cl)c1 | cell-free assay |  |  | 0.5 µM | remaining signal | 95.5% |
| CCN1CCC2(CC1)NC(=O)c1c(c3ccc(Cl)c(Cl)c3n1C)C2C#N (racemic) | thermal stability |  | DSF | 10 µM | ΔTm | 0.6 °C |
| COc1cc2ncnc(Nc3ccc(Oc4ccccc4)cc3C)c2cc1OC | enzyme activity | inhibitor |  | 1 µM | inhibition | 9% |
| Cn1c2c(Cl)c(Cl)ccc2c2cc[nH]c(=O)c21 | thermal stability |  | DSF | 10 µM | ΔTm | 0.4 °C |
| Cc1cc(NC(=O)c2cccc3cc(-c4cccc5[nH]nc(N)c45)ccc23)ccc1F | enzyme activity | inhibitor |  | 0.1 µM | activity vs control | 91% |
